This is a sample that favours compounds with a hit; in the whole collection about 1.5% have one here.
Jurkat NFkB inh: inhibitors of induced NF-kB luciferase reporter, primary screen, TCR NF-kB activation inhibitor project, cell-based, luminescence, uHTS. AID 435003, 2010. Jurkat, PMA/ionomycin-induced NF-kB luciferase reporter. 0.53% of 330,000 active. inhibition, % at 4 µM; in the data active = inhibition above about 50%
GalR3 antag: GalR3 antagonists in HEK293 cells, primary screen, cell-based, fluorescence readout. 0.44% of 360,000 active. AID 651719, 2012. inhibition, % at 3 µM. Galanin receptor type 3 (Homo sapiens), O60755. HEK293 GalR3-CNG cAMP membrane potential fluorescence; galR3 body fused to GalR1 C-terminus;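 active = inhibition above the screen-wide average plus 3 SD, cut at about 13% in these data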;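 also: forskolin and galanin both at EC90 stimulate the cells; cAMP rise reported by CNG channel membrane potential dye signal; 0% = forskolin plus galanin with DMSO and 100% = forskolin alone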
Target sequence (O60755 1-299 limits assumed): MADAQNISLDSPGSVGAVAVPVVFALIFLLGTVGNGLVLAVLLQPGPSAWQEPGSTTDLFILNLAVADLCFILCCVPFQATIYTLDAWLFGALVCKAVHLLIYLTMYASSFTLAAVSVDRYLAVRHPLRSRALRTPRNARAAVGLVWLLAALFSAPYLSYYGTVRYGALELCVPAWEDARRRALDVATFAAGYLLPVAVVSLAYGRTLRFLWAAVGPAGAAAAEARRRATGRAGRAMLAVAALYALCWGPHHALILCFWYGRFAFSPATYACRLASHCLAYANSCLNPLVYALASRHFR
697 NFkB inh: inhibitors of PMA/ionomycin-induced NF-kB reporter, 697 cells, primary screen, B-cell NF-kB inhibitor project, cell-based, luminescence, uHTS | inhibition, % at 4 µM | 697 B-cell NF-kB luciferase reporter, 16 h | 0.33% of 330,000 active; in the data active = inhibition above about 35%
NR2E3 ag-1: inhibitors of NR2E3-RetCOR corepressor binding, primary screen, NR2E3 agonist project, biochemical, TR-FRET, GST-NR2E3, biotin-RetCOR. Photoreceptor-specific nuclear receptor (Homo sapiens), Q9Y5X4. 1536-well. inhibition of corepressor binding, % at 4.78 µM. 0.12% of 320,000 active. AID 2300, 2010;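 active = percent inhibition above the cutoff of mean plus 3 SD of all tested compounds, set per screening campaign, cut at about 20% in these data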;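 also: 0% = DMSO wells and 100% = biotin wells as full block of FRET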
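System: GST-NR2E3 and biotin-RetCOR proteins; probe or stimulus: 7 nM biotin-RetCOR; doses: compound at 4.8 µM, single dose; schedule: Compound–protein incubation for 5 h at 4 °C; detection: time-resolved FRET; read-out: percent inhibition; controls: biotin wells as high control, 0.6% DMSO wells as low control; format: 1536-well plates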
NR2E3 ag-2: NR2E3 agonists in two-hybrid cells, primary screen, cell-based, luminescence, CHO-S, Gal4-NCOR/VP16-NR2E3; Photoreceptor-specific nuclear receptor (Homo sapiens), Q9Y5X4; luciferase; inhibition of corepressor binding, % at 3.98 µM; 0.35% of 360,000 active;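 active = inhibition above the mean of all tested compounds plus 3 SD, cut at about 70% in these data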;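 also: 0% = DMSO with NR2E3 transfected cells and 100% = cells lacking NR2E3 construct; higher means lower luciferase signal from less NR2E3 corepressor binding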
JMJD2C inh: inhibitors of GASC-1 histone demethylase, primary screen, biochemical, fluorescence, DELFIA europium | Lysine-specific demethylase 4C (Homo sapiens), Q9H3R0 | GST-JMJD2C(1-420) H3K9me3 demethylation | inhibition, % at 2.35 µM | AID 2099, 2009 | 0.069% of 330,000 active;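 active = more than half of a compound's replicate wells show inhibition beyond 50%, single wells judged on their own value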;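 also: signal counts dimethyl H3K9 product captured on neutravidin plate; 0% = median of DMSO wells and 100% = 0.3 times that DMSO median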
NR2E3 ag confirm: NR2E3 agonist confirmation in cells, cell-based, luminescence, CHO-S two-hybrid | shares compounds with NR2E3 ag-2 | AID 624378, 2012 | CHO-S mammalian two-hybrid NR2E3-NCOR, luciferase luminescence | 51% of 2,300 active | inhibition, % at 3.98 µM;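 active = average inhibition above a cutoff equal to the mean inhibition of all tested compounds plus one SD, cut at about 70% in these data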;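 also: 0% = DMSO in NR2E3 cells and 100% = DMSO in cells lacking NR2E3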
VP16 counter: GAL4-VP16 reporter modulators, confirmation, counter-screen for NR2E3 agonist project, cell-based, luminescence, CHO-S, high throughput | CHO-S GAL4-VP16 luciferase reporter | shares compounds with NR2E3 ag-2 | 29% of 2,300 active | inhibition, % at 3.98 µM;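 active = mean inhibition above a cutoff equal to the average over all tested compounds plus one standard deviation, cut at about 70% in these data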;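 also: luciferase from a UAS reporter driven by GAL4-VP16 transactivation; 0% = DMSO with VP16-transfected cells and 100% = DMSO with cells lacking VP16; higher means less reporter light so more repression of VP16 activity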
An asterisk follows results filed as active; ? = inconclusive; / = no result given.

SMILES	Jurkat NFkB inh	GalR3 antag	697 NFkB inh	NR2E3 ag-1	NR2E3 ag-2	JMJD2C inh	NR2E3 ag confirm	VP16 counter
CC1(C)CC(=O)C2=C(C1)c1c(ccc3ccccc13)NC2c1cc([N+](=O)[O-])cc([N+](=O)[O-])c1O (configuration not stated)	-6	1	7	0	57	13	98*	61
CCCCOCCCNC(=O)C[C@H]1C[C@@]2(C(=O)OC)C(=C[C@H](C(C)C)O[C@@H]2C2CC2)N(Cc2ccccc2)C1=O	/	-5	/	/	/	/	/	/
COc1ccc(C2Nc3ccccc3C(=O)N2c2ccccc2)cc1Cn1cc([N+](=O)[O-])cn1 (configuration not stated)	9	-4	-8	1	-60	6	/	/
CCOC(=O)N1CCN(C(=O)C[C@@H]2C[C@@]3(C(=O)OC)CCCCC=C3N(Cc3ccccc3)C2=O)CC1	/	-4	/	/	-16	/	/	/
Cn1cccc1/C=N\NC(=O)Cc1ccc(Br)c2ccccc12	24	-7	-16	3	48	2	28	54
CC1(C(=O)Nc2cccc(C#N)c2)CCN1C(=O)CCc1ccccc1 (configuration not stated)	/	-2	/	/	34	/	/	/
Cc1ccc(C)c(N/C(N)=N/c2nc(C)cc(C)n2)c1	4	-9	-29	-2	28	-3	/	/
COc1cc(NC(=O)c2cccc3c(-c4cccnc4)coc23)cc(OC)c1OC	/	-5	/	/	51	/	13	42
Cc1cc(C)n(CCOc2ccc(Br)cc2)n1	-2	-7	-16	-3	-12	-9	/	/
CNC(=O)C12CCC(C)(c3nc4cc(C)c(C)cc4nc31)C2(C)C (configuration not stated)	-8	-4	10	4	2	5	/	/
O=C(CNC(=O)c1ccc(Cl)cc1Cl)OCC(=O)N1CCCC1=O	1	-1	3	4	-44	-5	/	/
COc1ccc(-c2cc(-c3ccc(OC)c(OC)c3)n[nH]2)c(O)c1	-105	-2	-59	0	-113	-9	/	/
Clc1ccc2nc(-c3ccccn3)c(Nc3ccc4c(c3)OCO4)n2c1	/	1	/	2	52	-9	-66	-87
Nc1ccn([C@@H]2O[C@H](C(=O)N[C@H](Cc3ccccc3)C(=O)N3CCN(C(=O)N4CCCCC4)CC3)[C@@H](O)[C@H]2O)c(=O)n1	/	-3	/	/	/	/	/	/
COc1ccc(-c2ccc3nncn3c2)cn1	/	-5	/	/	-8	/	/	/
CSc1ccc(CNC(=O)CCn2ccc3cc(S(=O)(=O)N4CCCC4)ccc32)cc1	-5	-9	2	3	4	19	/	/
COc1ccc(S(=O)(=O)Nc2ccccc2C(=O)Nc2nc(-c3ccc(F)cc3)cs2)cc1OC	4	-11	-26	0	59	17	97*	83*
CC(C)(C)c1cccc(Cn2nnc3ccccc32)c1O	-4	1	-32	1	62	5	55	66
C[C@@]12C(=O)Nc3ccc(Br)cc3C(=O)N1[C@H]1c3cc(Br)ccc3OC[C@@H]1[C@@H]2c1ccccc1	17	-5	15	2	-5	15	/	/
Cc1c(Cl)ccc2sc(N3CCN(C(=O)C4=COCCO4)CC3)nc12	9	-2	8	-4	79*	?	90*	55
CCN(CC)CC(=O)Nc1ccc(C)cc1C(=O)c1ccccc1	11	-8	4	0	9	-5	/	/
C=CCN(CC=C)Cc1cc(=O)oc2ccc3ccccc3c12	/	4	/	/	-32	/	/	/
CCOC(=O)c1cnc(-n2nc(C)cc2C)nc1NC(C)c1ccccc1 (configuration not stated)	12	-6	-1	-5	98*	-5	14	5
CC(=O)c1cccc(NC(=O)N2CC(C)OC(C)C2)c1 (configuration not stated)	2	2	9	4	-11	-18	/	/
O=S(=O)(NC1CCCC1)c1ccc(S(=O)(=O)N2CCc3ccccc32)cc1	25	-6	1	1	55	-4	79*	54
SMILES	Jurkat NFkB inh	GalR3 antag	697 NFkB inh	NR2E3 ag-1	NR2E3 ag-2	JMJD2C inh	NR2E3 ag confirm	VP16 counter
C(=NN1CCCCCC1)c1ccc2ccccc2n1	/	-5	/	/	95*	/	86*	68
C#CCOCCOCCOCCNc1nc(N2CCN(C(=O)[C@H]([C@@H](C)CC)n3cc(CCCCN)nn3)CC2)nc(N2CCN(C(=O)[C@H](CCCCN)n3cc(CC(C)O)nn3)CC2)n1 (some centres not stated)	6	-4	-11	0	-20	/	/	/
O=C(NC(=S)N1CCN(c2c(Cl)cccc2[N+](=O)[O-])CC1)c1cccs1	-6	-2	-16	3	54	8	39	35
C=CCn1c(SC(C)C(N)=O)nc2sc(CC)cc2c1=O (configuration not stated)	2	3	6	1	-3	7	/	/
CC1Sc2ccc(S(=O)(=O)N3CCC(C(=O)Nc4cccc(Cl)c4)CC3)cc2NC1=O (configuration not stated)	10	-6	0	-2	49	-10	65	54
O=C(NCc1ccc(C(F)(F)F)cc1)C1CC(c2ccc(C(F)(F)F)cc2)=NO1 (configuration not stated)	20	-5	23	2	81*	10	81*	60
CN(CC(=O)Nc1ccccc1Cl)C(=O)c1cccc(S(=O)(=O)N2CCN(Cc3ccccc3)CC2)c1	5	2	-39	1	102*	6	63	46
COC(=O)C1=C(C)NC2=C(C(=O)CCC2)C1c1cccs1 (configuration not stated)	/	2	/	/	/	13	/	/
Cn1cc(-c2coc3c(C(=O)NCc4cccnc4)cccc23)cn1	/	-4	/	/	-26	/	/	/
Cc1nnsc1C(=O)NC1CCCc2c1cnn2-c1cc(F)cc(F)c1 (configuration not stated)	9	-3	-18	-1	4	4	/	/
CC(=O)Nc1cc2ccccc2oc1=O	3	-3	-9	3	-11	4	/	/

High-throughput results as filed in PubChem.
